According to ChEMBL document CHEMBL3232902, “PMPA and PMEA prodrugs for the treatment of HIV infections and human papillomavirus (HPV) associated neoplasia and cancer” (Eur J Med Chem, 2014):

Legend:
[1] = tested on: HeLa; test: Cytostatic activity against human HeLa cells after 72 hrs by coulter counting analysis; assay type: functional, cell-based; conditions: Homo sapiens, HeLa, 72 h
Procedure, shortened: (§1)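 (5-7.5)×10^4 cells/well were incubated with compound at 37°C, for 48 h (L1210) or 72 h (CEM, HeLa), then counted by Coulter counter. IC50 is the concentration inhibiting proliferation by 50%.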

[2] = Cytotoxicity against human CEM cells; assay type: cell-based, CCRF-CEM; conditions: CEM (CCRF-CEM) cells
[3] = tested on: Human alphaherpesvirus 2; test: Antiviral activity against Herpes simplex virus G infected in HEL cells assessed as inhibition of virus-induced cytopathicity; assay type: functional, organism-based, strain G; conditions: Human alphaherpesvirus 2, strain G, HEL
Procedure, shortened: (§2)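 Confluent HEL cell cultures were inoculated with 100 CCID50 of virus in the presence of varying compound concentrations. Cytopathicity or plaque formation was scored once untreated infected controls reached completion. EC50 is the concentration inhibiting virus-induced cytopathicity by 50%.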

[4] = tested on: CCRF-CEM; test: Cytostatic activity against human CEM cells after 72 hrs by coulter counting analysis; assay type: functional, cell-based; conditions: Homo sapiens, CCRF-CEM, 72 h; procedure, shortened: as §1
[5] = tested on: Human immunodeficiency virus 2; test: Antiviral activity against Human immunodeficiency virus type 2 ROD infected in human CEM cells assessed as inhibition of virus-induced giant cell formation after 4 to 5 days by microscopic analysis; assay type: functional, organism-based, ISOLATE ROD, CCRF-CEM; conditions: Human immunodeficiency virus 2, ISOLATE ROD, CCRF-CEM
Procedure, shortened: (§3)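 CEM cells (~3×10^5/mL) were infected with 100 CCID50/mL HIV-1 IIIB or HIV-2 ROD with compound dilutions. After 4–5 days at 37°C, syncytium formation was scored microscopically. EC50 is the concentration inhibiting giant cell formation by 50%.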

[6] = tested on: Human alphaherpesvirus 1; test: Antiviral activity against Herpes simplex virus KOS infected in HEL cells assessed as inhibition of virus-induced cytopathicity; assay type: functional, organism-based; conditions: Human alphaherpesvirus 1, KOS, HEL; procedure, shortened: as §2
[7] = tested on: Human immunodeficiency virus 1; test: Antiviral activity against Human immunodeficiency virus 1 3B infected in human CEM cells assessed as inhibition of virus-induced giant cell formation after 4 to 5 days by microscopic analysis; assay type: functional, organism-based, CCRF-CEM; procedure, shortened: as §3
[8] = Antiproliferative activity against human C33A cells after 72 hrs by flow cytometric analysis; assay type: cell-based, C-33-A; conditions: Homo sapiens, C-33-A, 72 h
Procedure, shortened: (§4)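 SiHa (HPV16+), HeLa (HPV18+) and C33A (HPV-) cervical carcinoma lines grown in DMEM with 10% FBS at 37°C, 5% CO2. Seeded 4×10^3 cells/well and left to adhere 24 h. Treated in triplicate with 1, 10 and 100 μM of compound formulated in ~1% DMSO/PBS pH 7.4.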

[9] = tested on: Human alphaherpesvirus 1; test: Antiviral activity against thymidine kinase-deficient acyclovir-resistant Herpes simplex virus KOS infected in HEL cells assessed as inhibition of virus-induced cytopathicity; assay type: functional, organism-based; conditions: Human alphaherpesvirus 1, KOS; procedure, shortened: as §2
[10] = tested on: L1210; test: Cytostatic activity against mouse L1210 cells after 48 hrs by coulter counting analysis; assay type: functional, cell-based; procedure, shortened: as §1
[11] = Cytotoxicity against HEL cells assessed as change in cellular morphology by microscopic analysis; assay type: cell-based; conditions: human, read-out: MIC
Procedure, shortened: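 Uninfected HEL monolayers were exposed to compound. Minimal cytotoxic concentration is the concentration causing microscopically visible alteration of cell morphology.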

[12] = tested on: Vaccinia virus; test: Antiviral activity against Vaccinia virus Lederle infected in HEL cells assessed as inhibition of virus-induced cytopathicity; assay type: functional, organism-based; conditions: Orthopoxvirus vaccinia; procedure, shortened: as §2
[13] = tested on: SiHa; test: Antiproliferative activity against human SiHa cells infected with HPV-16 after 72 hrs by flow cytometric analysis; assay type: functional, cell-based; procedure, shortened: as §4
[14] = tested on: HeLa; test: Antiproliferative activity against human HeLa cells infected with HPV-18 after 72 hrs by flow cytometric analysis; assay type: functional, cell-based; procedure, shortened: as §4
[15] = Antiproliferative activity against human M08 cells infected with HPV-16 after 96 hrs by trypan blue staining-based Neubauer haemocytometric analysis; assay type: functional, cell-based; conditions: M08, 96 h
Procedure, shortened: (§5)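 SiHa and HPV16+ M08 vulval keratinocytes (VIN3 biopsy-derived) were seeded at 4×10^3 cells/well; human epidermal keratinocytes (EpiLife medium) at 3.5×10^4 cells/well. All adhered 24 h, then were exposed to 0.1 and 1 μM compound in replicate for 96 h at 37°C. Cells were trypsinised, resuspended in PBS and counted in 0.4% trypan blue on a haemocytometer.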

[16] = tested on: SiHa; test: Antiproliferative activity against human SiHa cells infected with HPV-16 after 96 hrs by trypan blue staining-based Neubauer haemocytometric analysis; assay type: functional, cell-based; procedure, shortened: as §5
[17] = Antiproliferative activity against human epidermal keratinocytes after 96 hrs by trypan blue staining-based Neubauer haemocytometric analysis; assay type: cell-based; conditions: Keratinocyte; procedure, shortened: as §5
[18] = Human immunodeficiency virus 1, 3B, CCRF-CEM

Compound | IC50 [1] [nM] | CC50 [2] [nM] | EC50 [3] [nM] | IC50 [4] [nM] | EC50 [5] [nM] | EC50 [6] [nM] | EC50 [7, 18] [nM] | IC50 [8] [nM] | EC50 [9] [nM] | IC50 ([10]; Mus musculus, L1210, 48 h) [nM] | MCC [11] [µM] | EC50 [12] [nM] | IC50 [13] [nM] | IC50 ([14]; Homo sapiens, HeLa, 72 h) [nM] | IC50 [15] [nM] | IC50 [16] [nM] | IC50 [17] [nM] | EC50 ([7]; ccrf-cem) [nM] | IC50 ([10]; l1210) [nM] | IC50 ([14]; hela) [nM]
Nc1ncnc2c1ncn2CCOCP(=O)(O)O [ADEFOVIR] | 181000 | ≥ 50000 | 6300 | 24000 | 8200 | 4700 | 8400 | 7800 | 7000 | 3000 | > 100 | – | – | – | – | – | – | – | – | –
C[C@H](Cn1cnc2c(N)ncnc21)OCP(=O)(N[C@@H](C)C(=O)OCC(C)(C)C)Oc1ccccc1 (stereo not given in full) | 8000 | 2300 | 700 | 2300 | 12 | 1300 | 18 | – | 1000 | 4000 | > 100 | 8000 | – | – | – | – | – | – | – | –
C[C@H](Cn1cnc2c(N)ncnc21)OCP(=O)(N[C@@H](C)C(=O)OCC(C)(C)C)N[C@@H](C)C(=O)OCC(C)(C)C | 4000 | 1200 | 700 | 1200 | 2 | 1500 | 4 | 700 | 2000 | 1500 | > 100 | 6000 | 730 | 540 | – | – | – | – | – | –
C[C@H](NP(=O)(COCCn1cnc2c(N)ncnc21)Oc1cccc2ccccc12)C(=O)OCC(C)(C)C (stereo not given in full) | 920 | 45 | 100 | 45 | 19 | 250 | 32 | 540 | 200 | 68 | > 100 | 1600 | 600 | 500 | 48 | 90 | 76 | – | – | –
C[C@H](Cn1cnc2c(N)ncnc21)OCP(=O)(O)O [TENOFOVIR ANHYDROUS] | 17000 | > 500000 | 122000 | 6900 | 3700 | 105000 | 3900 | – | 151000 | 11000 | > 100 | > 100000 | – | – | – | – | – | – | – | –
C[C@H](Cn1cnc2c(N)ncnc21)OCP(=O)(N[C@@H](C)C(=O)OCC(C)(C)C)Oc1cccc2c1CCCC2 (stereo not given in full) | 5300 | 2000 | 1400 | 2000 | 9 | 1400 | 11 | – | 5500 | 1300 | > 100 | 10500 | – | – | – | – | – | – | – | –
C[C@H](NP(=O)(COCCn1cnc2c(N)ncnc21)N[C@@H](C)C(=O)OCc1ccccc1)C(=O)OCc1ccccc1 | 670 | 140 | 250 | 140 | 25 | 700 | 40 | – | 600 | 210 | > 100 | 5000 | – | – | – | – | – | – | – | –
C[C@H](NP(=O)(COCCn1cnc2c(N)ncnc21)N[C@@H](C)C(=O)OCC(C)(C)C)C(=O)OCC(C)(C)C | 1600 | 200 | 200 | 200 | 19 | 300 | 24 | 840 | 300 | 240 | > 100 | 2700 | 660 | 600 | 820 | 830 | 300 | – | – | –
C[C@H](NP(=O)(COCCn1cnc2c(N)ncnc21)Oc1ccccc1)C(=O)OCC(C)(C)C (stereo not given in full) | 2200 | 400 | 150 | 400 | 44 | 600 | 56 | – | 550 | 150 | > 100 | 3700 | – | – | – | – | – | – | – | –
C[C@H](NP(=O)(COCCn1cnc2c(N)ncnc21)Oc1cccc2ccccc12)C(=O)OCc1ccccc1 (stereo not given in full) | 1600 | 120 | 8 | 120 | 50 | 20 | 30 | – | 700 | 41 | > 100 | 9500 | – | – | – | – | – | – | – | –
C[C@H](Cn1cnc2c(N)ncnc21)OCP(=O)(N[C@@H](C)C(=O)OCC(C)(C)C)Oc1cccc2ccccc12 (stereo in doubt; 15) | 17000 | 6900 | 700 | 6900 | 7 | 1500 | – | 7600 | 2000 | – | > 100 | 4000 | – | – | – | – | – | 9 | 5600 | 530
C[C@H](Cn1cnc2c(N)ncnc21)OCP(=O)(N[C@@H](C)C(=O)OCc1ccccc1)N[C@@H](C)C(=O)OCc1ccccc1 | > 500000 | 6900 | 3000 | > 500000 | 14 | 10000 | 30 | – | 7000 | 120000 | > 100 | 20000 | – | – | – | – | – | – | – | –
C[C@H](Cn1cnc2c(N)ncnc21)OCP(=O)(N[C@@H](C)C(=O)OCc1ccccc1)Oc1cccc2ccccc12 (stereo not given in full) | 11000 | 4400 | 700 | 4400 | 11 | 1300 | 19 | – | 800 | 3700 | > 100 | 5500 | – | – | – | – | – | – | – | –
